Results as given in ChEMBL document CHEMBL4014306, “Pyrazolopyrimidines as Potent Stimulators for Transient Receptor Potential Canonical 3/6/7 Channels” (J Med Chem, 2017).
Blank lines part the entries; values can stand above or below the compound they belong to. The source made the active and inactive calls. The calls are words filed in the database; no cut-off is given here.

Assays:
Format in all cases: cell-based
[1] = biological target: T1, Short transient receptor potential channel 3 (Homo sapiens) (UniProt Q13507); experiment: Agonist activity at human TRPC3 expressed in HEK293 cells assessed as induction of channel current at 10 uM measured for 2.5 mins in presence of 0.5 mM Ca2+ by whole cell patch-clamp method
T1 sequence (whole entry): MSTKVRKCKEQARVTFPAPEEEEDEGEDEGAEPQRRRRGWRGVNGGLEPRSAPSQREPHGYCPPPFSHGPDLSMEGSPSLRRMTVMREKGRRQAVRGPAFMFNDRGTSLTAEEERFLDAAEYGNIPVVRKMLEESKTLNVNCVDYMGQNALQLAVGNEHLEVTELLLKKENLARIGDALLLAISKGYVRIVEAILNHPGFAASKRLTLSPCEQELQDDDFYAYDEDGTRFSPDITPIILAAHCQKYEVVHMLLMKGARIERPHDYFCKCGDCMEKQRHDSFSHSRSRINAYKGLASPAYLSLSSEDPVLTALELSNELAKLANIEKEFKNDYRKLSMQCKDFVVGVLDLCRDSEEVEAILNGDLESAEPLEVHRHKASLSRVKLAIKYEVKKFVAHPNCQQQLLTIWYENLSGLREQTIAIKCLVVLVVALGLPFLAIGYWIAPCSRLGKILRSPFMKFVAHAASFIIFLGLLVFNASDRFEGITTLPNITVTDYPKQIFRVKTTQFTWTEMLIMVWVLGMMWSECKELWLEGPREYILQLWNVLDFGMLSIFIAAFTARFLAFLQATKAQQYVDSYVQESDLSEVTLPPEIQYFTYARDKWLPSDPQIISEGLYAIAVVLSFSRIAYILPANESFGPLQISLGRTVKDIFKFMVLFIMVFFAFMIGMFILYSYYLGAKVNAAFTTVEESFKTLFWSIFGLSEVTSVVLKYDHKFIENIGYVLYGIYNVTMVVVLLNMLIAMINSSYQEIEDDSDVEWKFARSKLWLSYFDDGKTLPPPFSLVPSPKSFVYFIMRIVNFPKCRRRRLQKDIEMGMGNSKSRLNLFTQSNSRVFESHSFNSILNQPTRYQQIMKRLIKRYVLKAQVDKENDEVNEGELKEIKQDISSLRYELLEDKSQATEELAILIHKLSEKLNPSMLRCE
In short: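 Whole-cell recording of human TRPC3 HEK293 cells in bath with 0.5 mM Ca2+. Pipette had 400 nM free Ca2+ buffered by BAPTA. Ramps +100 to −100 mV every 1 s. Compound at 10 μM applied by perfusion; I–V compared against basal.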

[2] = biological target: T2, Transient receptor potential cation channel subfamily M member 5 (Homo sapiens) (UniProt Q9NZQ8); experiment: Inhibition of human TRPM5 expressed in HEK293 cells assessed as decrease in carbachol-evoked membrane depolarization at 22 uM preincubated for 2 mins followed by carbachol addition measured for 2.5 mins by FLIPR membrane potential dye-based fluorescence assay relative to control
T2 sequence (whole entry): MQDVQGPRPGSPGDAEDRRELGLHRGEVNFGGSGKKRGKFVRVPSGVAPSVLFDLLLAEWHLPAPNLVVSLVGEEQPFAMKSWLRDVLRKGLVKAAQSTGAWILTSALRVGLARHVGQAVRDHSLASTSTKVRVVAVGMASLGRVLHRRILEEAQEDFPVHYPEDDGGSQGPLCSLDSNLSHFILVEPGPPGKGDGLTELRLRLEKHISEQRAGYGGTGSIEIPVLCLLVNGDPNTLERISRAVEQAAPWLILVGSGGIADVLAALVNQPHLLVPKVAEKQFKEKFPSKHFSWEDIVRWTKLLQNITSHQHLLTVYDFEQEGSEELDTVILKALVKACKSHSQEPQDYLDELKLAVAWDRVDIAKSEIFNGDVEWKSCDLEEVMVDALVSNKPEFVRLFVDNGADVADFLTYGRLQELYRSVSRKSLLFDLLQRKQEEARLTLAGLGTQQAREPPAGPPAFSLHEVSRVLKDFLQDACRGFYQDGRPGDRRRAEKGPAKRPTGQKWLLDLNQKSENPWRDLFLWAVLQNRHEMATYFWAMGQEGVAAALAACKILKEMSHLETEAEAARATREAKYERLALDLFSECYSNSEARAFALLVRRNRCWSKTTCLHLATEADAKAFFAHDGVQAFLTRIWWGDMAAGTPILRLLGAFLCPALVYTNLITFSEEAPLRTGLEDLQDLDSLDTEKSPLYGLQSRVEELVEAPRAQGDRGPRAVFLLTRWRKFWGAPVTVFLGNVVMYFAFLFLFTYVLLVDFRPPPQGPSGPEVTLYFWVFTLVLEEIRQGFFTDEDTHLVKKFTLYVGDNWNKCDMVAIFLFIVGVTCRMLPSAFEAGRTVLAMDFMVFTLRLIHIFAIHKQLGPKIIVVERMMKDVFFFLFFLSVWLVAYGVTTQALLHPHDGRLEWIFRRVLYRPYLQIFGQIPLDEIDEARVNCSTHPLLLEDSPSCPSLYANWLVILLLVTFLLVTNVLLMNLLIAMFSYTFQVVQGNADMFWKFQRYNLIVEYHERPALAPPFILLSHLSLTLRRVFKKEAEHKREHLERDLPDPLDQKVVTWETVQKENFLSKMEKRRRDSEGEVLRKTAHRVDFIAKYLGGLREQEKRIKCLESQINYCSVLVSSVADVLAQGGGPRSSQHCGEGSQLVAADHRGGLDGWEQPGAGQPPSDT
In short: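 Same TRP panel as for the stimulation tests, with FMP dye for TRPC4 and M5 and Fluo8-AM for TRPA1, V1 and M8. Compound applied for 2 min before the channel agonist (TRPC4: 1 μM DAMGO). Inhibition of the agonist response measured on a FlexStation at 32 °C.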

Rattus norvegicus = organism: Rattus norvegicus; experiment: Agonist activity at TRPC6 in rat primary glomerular mesangial cells assessed as increase in intracellular calcium level at 1 uM by Fluo4-AM dye-based fluorescence assay
In short: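 Rat glomerular mesangial cells, isolated by graded sieving from male Sprague–Dawley rats, collagenase-digested, cultured in RPMI 1640 with 17% FBS. Grown overnight on coverslips, then loaded with 10 μM Fluo4-AM and 0.02% pluronic F-127 for 1 h at 37 °C in 1 mM Ca2+ saline, pH 7.4. Compound at 1 μM. Confocal imaging, ex 488/em 515 nm, read as F/F0. For the 2-APB condition, 30 μM 2-APB for 2 min beforehand and kept during compound application.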

SMILES: CCOC(=O)N1CCC(c2cc(O)n3nc(C)c(-c4ccc(F)cc4)c3n2)CC1
Activity [1]: Active

inhibition [2]: < 20%
SMILES: CCOC(=O)N1CCC(c2cc(O)n3nc(C)c(-c4ccc(C(F)(F)F)cc4)c3n2)CC1

SMILES: Cc1nn2c(O)cc(C3CCN(C(=O)OCc4ccccc4)CC3)nc2c1-c1ccc(F)cc1
Activity (Rattus norvegicus): Active
